Laboratory results: ChEMBL document CHEMBL1126267, “A novel synthesis and potent antiinflammatory activity of 4-hydroxy-2(1H)-oxo-1-phenyl-1,8-naphthyridine-3-carboxamides” (1992)

How the values were obtained:
Format in all cases: functional
Conditions in all cases: route oral
Rattus norvegicus [1] = test: Inhibition of Zymosan-induced rat's paw edema(ZPE) after peroral administration of 100 mg/kg dose.
Summary of the method: (§1)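 Male Wistar rats (about 150 g) were dosed orally with compound suspended in 5% arabic gum, 1 h before a subplantar hind-paw injection of 0.1 mL saline. The irritant was 1% zymosan for 33 or 1% λ-carrageenin for 34. Paw volume was measured by plethysmograph before dosing and at 4 h (zymosan) or 3 h (carrageenin). Swelling is relative to initial volume, as mean ± SEM. % inhibition is versus the control group's mean swelling.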

Rattus norvegicus [2] = test: Inhibition of carrageenan-induced rat's paw edema (CPE) after peroral administration of 100 mg/kg dose.; summary of the method: as §1
Rattus norvegicus [3] = test: Compound was tested for the inhibition of rat reversed passive Arthus pleurisy after peroral administration of 100 mg/kg dose at 0.94 mL of exudate volume with 0.86 mL of control (injected intrapleurally)
Summary of the method: (§2)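 Male Wistar rats (about 250 g) were given compound orally before the antiserum. Under ether anesthesia, 0.2 mL rabbit anti-egg albumin antiserum was injected intrapleurally. After 30 min, egg albumin (15 mg/100 g body weight in 0.1 mL saline) was given iv. Rats were killed 4.5 h later and the thoracic cavity was rinsed with 5 mL saline. Exudate volume and infiltrated cell number were measured, with inhibition % versus controls as mean ± SEM.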

Rattus norvegicus [4] = test: Antiinflammatory activity on Carrageenan rat's paw edema(CPE) after peroral administration of 100 mg/kg dose with control swelling of 64.2%
Rattus norvegicus [5] = test: Compound was tested for the inhibition of rat reversed passive Arthus pleurisy after peroral administration of 100 mg/kg dose at 4.35*10e6 no of cells with 3.62*10e6 cells of control
Summary of the method: (§3)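 Male Wistar rats (about 250 g) under ether received 0.2 mL rabbit anti-egg-albumin antiserum intrapleurally. Thirty min later they got 15 mg EA/100 g body weight in 0.1 mL saline iv. Compounds were given orally beforehand. Rats were killed 4.5 h after induction and the thoracic cavity rinsed with 5 mL saline. Exudate volume and infiltrated cell count were read as mean ± SE. % inhibition is versus control.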

Rattus norvegicus [6] = test: Antiinflammatory activity on Zymosan-induced rat's paw edema(ZPE) after peroral administration of 100 mg/kg dose with control swelling of 71.7%
Summary of the method: (§4)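 Male Wistar rats weighing about 150 g were dosed orally with compound suspended in 5% arabic gum. 1 h later, 1% zymosan in 0.1 mL saline was injected subplantarly into the hind paw. Paw volume was measured by plethysmograph before dosing and 4 h after zymosan, with edema as the volume difference. Inhibition % was derived from mean swelling versus the control group.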

Rattus norvegicus [7] = test: Antiinflammatory activity on Carrageenan rat's paw edema(CPE) after peroral administration of 100 mg/kg dose with control swelling of 73.7%
Rattus norvegicus [8] = test: Antiinflammatory activity on Zymosan-induced rat's paw edema(ZPE) after peroral administration of 100 mg/kg dose with control swelling of 72.9%; summary of the method: as §4
Rattus norvegicus [9] = test: Compound was tested for the inhibition of rat reversed passive Arthus pleurisy after peroral administration of 100 mg/kg dose at 1.59+/-0.13*10e6 no of cells with 2.17*10e6 cells of control; summary of the method: as §2
Rattus norvegicus [10] = test: Compound was tested for the inhibition of rat reversed passive Arthus pleurisy after peroral administration of 100 mg/kg dose at 0.37 mL of exudate volume with 0.46 mL of control (injected intrapleurally); summary of the method: as §2
Rattus norvegicus [11] = test: Compound was tested for the inhibition of rat reversed passive Arthus pleurisy after peroral administration of 100 mg/kg dose at 4.63*10e6 no of cells with 5.72*10e6 cells of control; summary of the method: as §3
Rattus norvegicus [12] = test: Compound was tested for the inhibition of rat reversed passive Arthus pleurisy after peroral administration of 100 mg/kg dose at 0.63 mL of exudate volume with 0.84 mL of control (injected intrapleurally); summary of the method: as §2
Rattus norvegicus [13] = test: Antiinflammatory activity on Zymosan-induced rat's paw edema(ZPE) after peroral administration of 100 mg/kg dose with control swelling of 62.8%; summary of the method: as §4
Rattus norvegicus [14] = test: Antiinflammatory activity on Carrageenan rat's paw edema(CPE) after peroral administration of 100 mg/kg dose with control swelling of 68.1%

SMILES	inhibition in vivo at 100 mg/kg (Rattus norvegicus [1]) [%]	inhibition in vivo at 100 mg/kg (Rattus norvegicus [2]) [%]	inhibition in vivo at 100 mg/kg (Rattus norvegicus [3]) [%]	Swelling (Rattus norvegicus [4]) [%]	inhibition in vivo at 100 mg/kg (Rattus norvegicus [5]) [%]	Swelling (Rattus norvegicus [6]) [%]	Swelling (Rattus norvegicus [7]) [%]	Swelling (Rattus norvegicus [8]) [%]	inhibition in vivo at 100 mg/kg (Rattus norvegicus [9]) [%]	inhibition in vivo at 100 mg/kg (Rattus norvegicus [10]) [%]	inhibition in vivo at 100 mg/kg (Rattus norvegicus [11]) [%]	inhibition in vivo at 100 mg/kg (Rattus norvegicus [12]) [%]	Swelling (Rattus norvegicus [13]) [%]	Swelling (Rattus norvegicus [14]) [%]
CN(C)CCNC(=O)c1c(O)c2cccnc2n(-c2ccccc2)c1=O	22.6	18.4	-10.4	52.4	-16.6	55.5	–	–	–	–	–	–	–	–
O=C(Nc1ccccn1)c1c(O)c2cccnc2n(-c2ccccc2)c1=O	-13.5	14.6	–	54.8	–	81.4	–	–	–	–	–	–	–	–
Nc1ccc(NC(=O)c2c(O)c3cccnc3n(-c3ccccc3)c2=O)cc1	-5.5	0	–	–	–	–	79	76.9	–	–	–	–	–	–
O=C(Nc1ccccc1)c1c(O)c2cccnc2n(-c2ccccc2)c1=O	4.6	-15	–	73.8	–	68.4	–	–	–	–	–	–	–	–
O=C(Nc1cnccn1)c1c(O)c2cccnc2n(-c2ccccc2)c1=O	29.6	21.2	–	50.6	–	50.5	–	–	26.7	24.3	–	–	–	–
COc1cccc(NC(=O)c2c(O)c3cccnc3n(-c3ccccc3)c2=O)c1	5.7	20.7	–	–	–	–	–	–	–	–	22.1	26.9	59.2	54
